# Compounds with a hit are over-represented: about 2.3% of the library has one in this group of screens.
# TRPC4 act – activators of mouse TRPC4 channel, primary screen, Fluo4 calcium, HEK293 TRPC4beta/mu-opioid cells | Short transient receptor potential channel 4 (Mus musculus), Q9QUQ5 | Fluo4 calcium fluorescence; stronger effect = higher value | B-score at 10 µM | actives 0.49% (n = 310,000) | AID 2237, 2010;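 active = B-score above 5 SD of library B-scores, and initial fluorescence ratio not above library mean plus 5 SD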;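 note: positive B-score marks a calcium rise read as TRPC4 activation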
#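 Assay system: HEK293 stable line with TRPC4beta plus mu-opioid receptor. Times: dye 45 min RT, read 110 s. Measured by: kinetic Fluo4 calcium fluorescence. Measure: B score of integrated ratio. Controls: assay buffer as low control, maximal DAMGO as high control.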
# TRPC4 block – inhibitors of mouse TRPC4 channel, primary screen, Fluo4 calcium, HEK293 TRPC4beta/mu-opioid cells | AID 2247, 2010 | Short transient receptor potential channel 4 (Mus musculus), Q9QUQ5 | DAMGO-evoked Fluo4 calcium flux; stronger effect = lower value | B-score at 10 µM | actives 0.39% (n = 300,000);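 active = B-score over 3 SD under the library average, no early fluorescence shift, positive overall ratio signal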
#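 Assay system – HEK293 line stably carrying TRPC4beta and mu-opioid receptor · Doses – single dose · Detection – Fluo4 calcium-dye fluorescence, kinetic read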
# TRPC6 activator – mouse TRPC6 channel activators, primary screen, cell-based, HEK293, membrane potential dye. AID 2550, 2010. actives 0.13% (n = 310,000). HEK293-TRPC6 membrane potential dye fluorescence; stronger effect = higher value. B-score at 10 µM. Short transient receptor potential channel 6 (Mus musculus), Q61143;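 active = B-score of the integrated fluorescence ratio above library mean plus 3 SD, and starting fluorescence ratio within library mean plus 5 SD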;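 note: higher score means more depolarization so channel activation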
# Target sequence (Q61143 whole entry, looked up): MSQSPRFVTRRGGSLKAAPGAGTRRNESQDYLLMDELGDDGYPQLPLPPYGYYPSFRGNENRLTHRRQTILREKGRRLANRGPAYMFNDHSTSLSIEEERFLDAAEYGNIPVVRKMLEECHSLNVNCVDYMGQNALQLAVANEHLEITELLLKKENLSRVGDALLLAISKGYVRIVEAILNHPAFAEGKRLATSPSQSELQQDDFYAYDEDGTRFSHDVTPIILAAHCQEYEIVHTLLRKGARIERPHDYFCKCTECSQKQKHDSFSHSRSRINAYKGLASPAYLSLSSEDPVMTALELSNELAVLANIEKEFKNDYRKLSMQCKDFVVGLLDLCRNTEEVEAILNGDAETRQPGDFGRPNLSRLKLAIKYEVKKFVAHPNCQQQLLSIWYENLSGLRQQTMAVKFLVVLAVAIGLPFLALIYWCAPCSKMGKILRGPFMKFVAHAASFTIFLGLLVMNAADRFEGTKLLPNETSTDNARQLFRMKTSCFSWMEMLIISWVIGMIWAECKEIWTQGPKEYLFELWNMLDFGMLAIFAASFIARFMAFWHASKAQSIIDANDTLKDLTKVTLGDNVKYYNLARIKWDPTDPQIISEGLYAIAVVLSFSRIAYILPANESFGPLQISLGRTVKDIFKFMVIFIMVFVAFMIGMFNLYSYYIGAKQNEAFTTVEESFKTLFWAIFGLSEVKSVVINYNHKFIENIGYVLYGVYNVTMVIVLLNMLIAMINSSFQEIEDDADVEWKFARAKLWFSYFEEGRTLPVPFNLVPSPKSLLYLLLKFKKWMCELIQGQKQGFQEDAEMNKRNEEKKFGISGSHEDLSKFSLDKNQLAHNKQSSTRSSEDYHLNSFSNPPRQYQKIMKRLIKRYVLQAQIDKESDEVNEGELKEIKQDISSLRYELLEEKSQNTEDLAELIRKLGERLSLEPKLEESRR
# TRPC6 inh – mouse TRPC6 channel inhibitors, primary screen, cell-based, HEK293, membrane potential dye; Short transient receptor potential channel 6 (Mus musculus), Q61143; ACh-evoked depolarization; stronger effect = lower value; B-score at 10 µM; actives 1.1% (n = 310,000);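 active = B-score under library mean minus 3 SD, initial fluorescence not abnormally high, positive integrated signal ratio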;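 note: B-score derived from integrated fluorescence ratio over the kinetic read; more negative B-score means stronger inhibition of depolarization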
# TRPC4 potent – positive allosteric modulators of TRPC4, primary screen, cell-based, mouse TRPC4beta, HEK293 mu-opioid, Fluo-4 calcium | Short transient receptor potential channel 4 (Mus musculus), Q9QUQ5 | DAMGO EC20, Fluo-4 Ca2+ flux; stronger effect = higher value | B-score at 10 µM | actives 0.42% (n = 310,000);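 active = B-score of calcium response area above 5 SD of library B-scores, with initial fluorescence ratio within 5 SD of library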;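 note: B-score of integrated fluorescence ratio over time as area under calcium response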
# TRPC4 spec 2 – mouse TRPC4 off-target activity of TRPC6 inhibitors, second screen; shares compounds with TRPC6 inh; HEK293 TRPC4/MOR, membrane potential dye fluorescence; channel activated by saturating DAMGO dose; inhibition, % at 10 µM; actives 42% (n = 920);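 active = compounds whose fluorescence signal differed from control wells by over 3 SD, either direction, in both duplicate plates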
# TRPC4 spec – mouse TRPC4 modulation by TRPC6 hits, confirmation, selectivity assay for TRPC6 inhibitor project, cell-based, HEK293 TRPC4/mu-opioid, membrane potential dye; shares compounds with TRPC6 inh; AID 2777, 2010; activity change, negative = inhibition, % at 10 µM; membrane potential fluorescence; actives 61% (n = 920);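 active = rise or fall in signal beyond 3 SD of buffer-only wells in both replicate plates, either sign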;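 note: integrated kinetic ratio of fluorescence range over baseline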
# HEK293 MPD ctr 2-1 – nonspecific membrane potential effects, parental HEK293, confirmation, counter-screen for TRPC6 inhibitor project, cell-based, second counter screen; shares compounds with TRPC6 inh; parental HEK293 membrane potential dye fluorescence; maximal acetylcholine challenge after compound addition; signal change vs control, % at 10 µM; actives 31% (n = 920);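 active = membrane potential signal moving either way by over 3 SD of the maximum-effect control, in both duplicate plates, meaning non-specific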
# HEK293 MPD ctr-1 – membrane potential modulation in parental HEK293, confirmation, counter-screen for TRPC6 inhibitor project, cell-based; shares compounds with TRPC6 inh; parental HEK293 membrane potential dye fluorescence; membrane potential signal change, % at 10 µM; actives 60% (n = 920); AID 2780, 2010;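 active = membrane potential signal shifting up or down by more than 3 SD of buffer-only wells, on both duplicate plates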
# HEK293 MPD ctr-2 – parental HEK293 membrane potential modulation, confirmation, counter-screen for TRPC6 modulator project, cell-based; shares compounds with TRPC6 inh; membrane potential signal change, % at 10 µM; membrane potential dye fluorescence; actives 51% (n = 2,400); AID 488924, 2010;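 active = membrane potential signal moves up or down beyond 5 SD from buffer-only wells, on both duplicate plates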
# HEK293 MPD ctr 2-2 – parental HEK293 nonspecific activity of TRPC6 modulators, second screen; shares compounds with TRPC6 inh; membrane potential dye fluorescence; after compound, maximal acetylcholine stimulation; inhibition, % at 10 µM; actives 14% (n = 2,400); AID 488926;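 active = membrane potential signal drops by more than 5 SD from the mean control signal, in both duplicate plates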;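 note: plate controls were acetylcholine ECmax control wells for no effect and buffer only wells for full effect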
# TRPC4/MOR mod – TRPC4 modulation by TRPC6 hit compounds, confirmation, selectivity assay for TRPC6 modulator project, cell-based, HEK293 TRPC4/mu-opioid, membrane potential dye, mouse; shares compounds with TRPC6 inh; membrane potential fluorescence; percent change from control (negative = decrease, positive = increase), % at 10 µM; actives 69% (n = 2,400);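 active = membrane potential signal moved up or down beyond 5 SD of buffer control wells, in both duplicate plates, actives on both sides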;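 note: plate controls were assay buffer wells for no effect and DAMGO maximal-effect wells for full effect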
# TRPC4 ctr inh 2 – mouse TRPC4 off-target activity of TRPC6 modulators, second screen; shares compounds with TRPC6 inh; HEK293 TRPC4/mu-opioid, membrane potential dye fluorescence; stimulated with maximal-effect DAMGO; inhibition, % at 10 µM; actives 55% (n = 2,400);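 active = drop in membrane potential signal beyond 5 SD of the control wells in both duplicate plates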;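 note: TRPC4 counter screen for TRPC6 hits run under conditions tuned for TRPC6 not TRPC4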
# TRPC6 inh conf – mouse TRPC6 channel inhibitors, confirmation, HEK293 cells, membrane potential dye, duplicate; ACh-evoked depolarization; shares compounds with TRPC6 inh; AID 488960, 2010; actives 43% (n = 3,300); inhibition, % at 10 µM;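 active = fluorescence ratio falls more than 5 SD below the full-stimulation control mean, in both duplicate runs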;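 note: integrated fluorescence ratio of peak minus minimum over baseline after agonist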
# TRPC6 act conf – mouse TRPC6 channel activators, confirmation, HEK293 cells, membrane potential dye, duplicate; activation, % at 10 µM; actives 11% (n = 2,800); HEK293-TRPC6 membrane potential dye fluorescence, FDSS; shares compounds with TRPC6 inh;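 active = ratio signal rise beyond 5 SD above unstimulated control wells' mean, seen in both duplicate runs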;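 note: plate controls were buffer EC0 wells for no effect and acetylcholine ECmax response for full effect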
# Starred values were filed as active, the others as inactive; i = inactive; · = no result shown.
SMILES,TRPC4 act,TRPC4 block,TRPC6 activator,TRPC6 inh,TRPC4 potent,HEK293 MPD ctr-2,HEK293 MPD ctr 2-2,TRPC4/MOR mod,TRPC4 ctr inh 2,TRPC6 inh conf,TRPC6 act conf,others
CCN(CC)CCn1c2ccccc2c2cnc(N=CN(C)C)c(C#N)c21,i,i,i,-7.2*,i,·,·,·,·,i,i,TRPC4 spec 2=50%*;TRPC4 spec=-20%*;HEK293 MPD ctr 2-1=i;HEK293 MPD ctr-1=-166%*
CC1CN(S(=O)(=O)c2cccc(C(=O)OC(C)C(=O)NC3CCCCC3C)c2)CC(C)O1 (stereo unspecified),i,i,i,i,i,·,·,·,·,·,·,
CN1CCN(c2nc3c(c(=O)[nH]c(=O)n3C)n2CCSc2nnnn2-c2ccccc2)CC1,i,i,i,-8.5*,i,-236%*,i,-27%*,62%*,60%*,i,
COc1ccc(O)c(CN2CCC(n3nccc3NC(=O)c3ccccc3Cl)CC2)c1,i,i,i,i,i,·,·,·,·,·,·,
O=C(NCCc1ccccc1Cl)c1ccc2nc3ccccc3c(=O)n2c1,i,i,i,i,i,·,·,·,·,·,·,
CCOc1ccc(Br)cc1/C=N/O,i,-6*,16*,-5.9*,i,124%*,i,22%*,i,58%*,132%*,
CCCc1cc(C(=O)N(C)CC(=O)Nc2ccc(OCC)c(OCC)c2)sc1C,i,i,i,i,i,·,·,·,·,·,·,
CCCCCCCCCn1c2c(c(=N)c3c1CCC3)CCC2,i,i,i,-6.3*,i,-169%*,i,-21%*,36%*,i,i,
CC(C)Nc1ccc(Nc2ccnc3cc4ccccc4cc23)cc1,i,i,i,-6.2*,i,i,i,i,54%*,i,i,
COc1ccc(-c2cc(C#N)nc(N3CCN(C)CC3)n2)cc1,i,i,i,i,i,·,·,·,·,·,·,
CCCCN(C(=O)C(C)Oc1ccc(Cl)cc1)c1c(N)n(CCCC)c(=O)[nH]c1=O (stereo unspecified),i,i,i,i,i,·,·,·,·,·,·,
O=C(COCC(=O)Nc1cccc(C(F)(F)F)c1)Nc1cccc(C(F)(F)F)c1,i,i,i,i,i,·,·,·,·,·,·,
Cc1cc2c(cc1S(=O)(=O)CCC(=O)Nc1cccc(C(F)(F)F)c1)OCC(=O)N2,i,i,i,i,i,·,·,·,·,·,·,
CC(=O)c1cccc(Nc2cc(C)nc3c(C)cccc23)c1,i,i,i,-5.4*,i,-122%*,57%*,-26%*,52%*,52%*,i,
CN(C)CCCN(C(=O)c1ccc([N+](=O)[O-])s1)c1nc2cc3c(cc2s1)OCCO3,i,i,i,i,i,·,·,·,·,·,·,
COc1ccc(OC)c(Nc2c3ccccc3nc3ccccc23)c1,i,-6*,i,-6*,i,-182%*,i,-30%*,70%*,53%*,i,
CC1CCCN(C(=O)CN2C(=O)CSc3ccc(S(=O)(=O)N4CCOCC4)cc32)C1 (stereo unspecified),i,i,i,i,i,·,·,·,·,·,·,
S=C(NCCCN1CCOCC1)Nc1ccc(Cl)cc1Cl,i,i,i,-5.3*,i,i,i,i,i,i,i,
Cn1c(SCc2c(Cl)cccc2Cl)nnc1-c1cccs1,i,i,i,-6.6*,i,274%*,i,56%*,i,i,·,
N=c1c(C(=O)NCc2ccc(F)cc2)cc2c(=O)n3ccccc3nc2n1Cc1cccnc1,i,i,i,-5.8*,i,i,i,-34%*,i,52%*,i,
COc1ccc(NC(=O)c2c(NC(=O)CNCc3ccco3)sc3c2CCC3)cc1,i,i,i,i,i,·,·,·,·,·,·,
O=C(Cc1nnc(NC(=O)c2cccc([N+](=O)[O-])c2)s1)NCc1ccccc1,i,i,i,i,i,·,·,·,·,·,·,
CSc1ccccc1NC(=O)COC(=O)CCc1ccccc1,i,i,i,i,i,·,·,·,·,·,·,
Cc1nc2ccccc2n1S(=O)(=O)c1ccc(F)cc1,i,i,i,i,i,·,·,·,·,·,·,

# Compound activity from PubChem BioAssay.
